Paper PMC6568325 (ACS chemical biology, 2018)

How the values were obtained:
[1] = biological target: T1, CjMTAN (Campylobacter jejuni subsp. jejuni, UniProt Z9IB28FKP7); test: CjMTAN inhibition by transition-state analogues; type: biochemical; conditions: for Ki: from initial rates, MTA 1 mM, 25 °C, pH 7.4
[2] = biological target: T1, CjMTAN; test: CjMTAN substrate specificity, steady-state kinetics; type: biochemical; conditions: 25 °C; for Km / kcat: substrate of CjMTAN, 50 mM Hepes-KOH pH 7.4; for h (Hill coefficient): substrate saturation, sigmoidal fit, pH 7.4
Method in brief: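 Recombinant N-terminally His6-tagged CjMTAN from strain 81-176, expressed in E. coli and Ni-NTA purified. Substrate varied from 1 to 100 µM, with stock concentrations set by A260. Reaction contained 1 U xanthine oxidase to convert released adenine to 2,8-dihydroxyadenine, read at 305 nm (15.5 mM–1 cm–1). Started with 50 nM enzyme and followed up to 5 min. Initial rates in duplicate or triplicate, fitted to Michaelis-Menten and/or allosteric sigmoidal equations.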

[3] = system: C. jejuni; test: C. jejuni growth IC50 on Mueller-Hinton agar; type: cell-based; conditions: Campylobacter jejuni, 144 h, read-out: IC50 C. jejuni growth
[4] = system: C. jejuni; test: C. jejuni growth IC50 in liquid culture media; type: cell-based; conditions: Campylobacter jejuni, 16.4 h, read-out: IC50 C. jejuni growth

Molecule | Ki [1] [nM] | Km [2] [µM] | kcat [2] [s⁻¹] | other results
5′-deoxy-5′-Pro-DADMe-ImmA [PDIA] | 5.1 ± 0.6 | – | – | –
5′-methylthioadenosine | – | 7.1 ± 0.7 | 0.80 ± 0.02 | –
C[C@H]1O[C@@H](n2cnc3c(N)ncnc32)[C@H](O)[C@@H]1O [5′-deoxyadenosine] | – | 21.4 ± 1.3 | 0.92 ± 0.02 | h (Hill coefficient) [2]: 1.8 ± 0.2
Nc1ncnc2c1ncn2[C@@H]1O[C@H](CCC(=O)c2cccc(C(=O)O)c2)[C@@H](O)[C@H]1O [6-amino-6-deoxyfutalosine] | – | 3.5 ± 0.4 | 0.27 ± 0.01 | –
CCCCSC[C@H]1CN(Cc2c[nH]c3c(N)ncnc23)C[C@@H]1O [BTDIA, BuS-DADMe-ImmA] | 4.1 ± 1 | – | – | slow-onset inhibition ([1]; CjMTAN): slow-onset tight-binding inhibitors
Nc1ncnc2c(CN3C[C@H](CO)[C@@H](O)C3)c[nH]c12 [DIA] | 2610 ± 332 | – | – | fold difference in affinity between MTDIA and DIA ([1]; MTDIA 2.9 nM vs DIA 2.7 μM): ~1000 fold
CNC(C)C1CCC(N)C(OC2C(N)CC(N)C(OC3OCC(C)(O)C(NC)C3O)C2O)O1 (centres unmarked) [Gentamicin] | – | – | – | IC50 [3]: 390 ± 60 nM; IC50 [4]: 2100 ± 100 nM
CSC[C@H]1N[C@@H](c2c[nH]c3c(N)ncnc23)[C@H](O)[C@@H]1O [MTIA] | 32.3 ± 3.4 | – | – | –
CSC[C@H]1O[C@@H](n2ccc3c(N)ncnc32)[C@H](O)[C@@H]1O [MTT] | 22100 ± 6080 | – | – | –
Nc1ncnc2c(CN3CC(O)C(CSc4ccccc4)C3)c[nH]c12 (centres unmarked) [PhTDIA] | 5.3 ± 0.3 | – | – | –
Nc1ncnc2c1ncn2[C@@H]1O[C@H](CSCC[C@H](N)C(=O)O)[C@@H](O)[C@H]1O [S-5′-Adenosyl-L-homocysteine, S-5′-adenosyl-L-homocysteine] | – | 12.2 ± 1.5 | 0.55 ± 0.03 | h (Hill coefficient) [2]: 2.6 ± 0.7
Nc1ncnc2c1ncn2[C@@H]1O[C@H](CO)[C@@H](O)[C@H]1O [adenosine] | – | 7.5 ± 0.6 | 0.30 ± 0.01 | –
Nc1ncnc2c(CN3CC(O)C(CSc4ccc(Cl)cc4)C3)c[nH]c12 (centres unmarked) [pCPTDIA] | 4.8 ± 0.3 | – | – | –
